TRPC6 act: activates the mouse TRPC6 cation channel. HEK293-TRPC6 membrane potential dye fluorescence; active compounds read high. B-score at 10 µM. 0.13% of 310,000 active. AID 2550;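 active = B-score of the integrated fluorescence ratio above library mean plus 3 SD, and starting fluorescence ratio within library mean plus 5 SD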;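 note: higher score means more depolarization so channel activation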
TRPC4 potent: TRPC4 (mouse) allosteric potentiation | AID 2227 | Q9QUQ5 | B-score at 10 µM | 0.42% of 310,000 active | HEK293 TRPC4beta/mu-opioid, DAMGO EC20, Fluo-4 Ca2+ flux; active compounds read high;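 active = B-score of calcium response area above 5 SD of library B-scores, with initial fluorescence ratio within 5 SD of library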;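 note: B-score of integrated fluorescence ratio over time as area under calcium response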
Target sequence (Q9QUQ5 whole entry, looked up): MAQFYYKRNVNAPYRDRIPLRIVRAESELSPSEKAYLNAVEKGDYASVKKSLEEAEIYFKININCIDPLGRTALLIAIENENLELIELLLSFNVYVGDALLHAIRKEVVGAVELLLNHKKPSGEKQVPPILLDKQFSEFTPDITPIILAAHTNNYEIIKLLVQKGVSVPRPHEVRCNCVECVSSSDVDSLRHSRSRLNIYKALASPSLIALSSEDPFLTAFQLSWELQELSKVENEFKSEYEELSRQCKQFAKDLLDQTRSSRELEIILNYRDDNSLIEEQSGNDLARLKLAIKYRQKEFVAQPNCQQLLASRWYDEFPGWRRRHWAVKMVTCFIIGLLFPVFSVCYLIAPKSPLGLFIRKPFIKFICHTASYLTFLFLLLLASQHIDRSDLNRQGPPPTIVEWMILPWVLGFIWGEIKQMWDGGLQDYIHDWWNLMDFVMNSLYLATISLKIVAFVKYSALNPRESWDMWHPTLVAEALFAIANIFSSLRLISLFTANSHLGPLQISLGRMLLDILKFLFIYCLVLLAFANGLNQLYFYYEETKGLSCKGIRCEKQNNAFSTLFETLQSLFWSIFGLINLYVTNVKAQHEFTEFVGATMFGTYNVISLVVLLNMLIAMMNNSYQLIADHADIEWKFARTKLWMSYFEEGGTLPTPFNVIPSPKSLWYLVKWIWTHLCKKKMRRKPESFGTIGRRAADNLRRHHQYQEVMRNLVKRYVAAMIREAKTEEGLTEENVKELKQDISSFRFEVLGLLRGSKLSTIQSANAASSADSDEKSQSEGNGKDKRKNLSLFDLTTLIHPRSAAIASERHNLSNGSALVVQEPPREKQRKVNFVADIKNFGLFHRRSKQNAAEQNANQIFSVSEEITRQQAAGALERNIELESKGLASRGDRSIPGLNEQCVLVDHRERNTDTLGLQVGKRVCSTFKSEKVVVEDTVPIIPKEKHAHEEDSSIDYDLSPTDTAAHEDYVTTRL
TRPC4 block: inhibitors of mouse TRPC4 channel; Q9QUQ5; HEK293 TRPC4beta/mu-opioid, DAMGO-evoked Fluo4 calcium flux; active compounds read low; B-score at 10 µM; 0.39% of 300,000 active; AID 2247;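 active = B-score over 3 SD under the library average, no early fluorescence shift, positive overall ratio signal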
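material = TRPC4beta/mu-opioid receptor HEK293 cell line | probe or stimulus = sequential submaximal and maximal DAMGO stimulation | compound dosing = one concentration per compound | measured by = Fluo4 Ca2+ flux fluorescence | evaluation = integrated fluorescence ratio relative to baseline, converted to per-well B score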
TRPC6 inhibitor: inhibitors of mouse TRPC6 channel; HEK293-TRPC6, membrane potential dye, ACh-evoked depolarization; active compounds read low; B-score at 10 µM; 1.1% of 310,000 active; AID 2553;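 active = B-score under library mean minus 3 SD, initial fluorescence not abnormally high, positive integrated signal ratio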;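 note: B-score derived from integrated fluorescence ratio over the kinetic read; more negative B-score means stronger inhibition of depolarization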
TRPC4 act: opens the mouse TRPC4 cation channel. Q9QUQ5. HEK293 TRPC4beta/mu-opioid, Fluo4 calcium fluorescence; active compounds read high. B-score at 10 µM. 0.49% of 310,000 active. AID 2237;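 active = B-score above 5 SD of library B-scores, and initial fluorescence ratio not above library mean plus 5 SD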;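 note: positive B-score marks a calcium rise read as TRPC4 activation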
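Material: TRPC4beta and mu-opioid receptor HEK293 stable cells | Incubation: 45 min room-temperature Fluo4 loading, 110 s read | Detection: Kinetic Fluo4 calcium fluorescence | Measure: Integrated baseline-normalised fluorescence ratio, converted to per-well B score | Benchmarks: Low control buffer alone, high control maximal DAMGO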
* hit, by the source's call; i = inactive. In the library only some 2.3% were active in any assay of this set; here they are far more common.

SMILES	TRPC6 act	TRPC4 potent	TRPC4 block	TRPC6 inhibitor	TRPC4 act
Cc1ccc(N=Nc2c(N)n[nH]c2N)cc1	i	i	i	i	i
CCc1ccc(OCC(=O)NC2CCCCC2)c(Br)c1	i	55*	i	i	i
COc1ccc(/C=N/Nc2nc3ccccc3o2)cc1O	i	i	i	i	i
O=C(COC(=O)Cc1cccs1)Nc1ccc(OC(F)(F)F)cc1	i	i	i	i	i
COc1ccc(C(=O)Nc2cccc(N(C)S(C)(=O)=O)c2)cc1OC	i	i	i	i	i
COc1ccc(/C=C/C(=O)NC(=S)NNC(=O)c2c(-c3ccccc3)noc2C)cc1	i	i	i	i	i
N=c1c2c(-c3ccccc3)c(-c3ccccc3)n(Cc3ccco3)c2ncn1Cc1ccco1	i	i	i	i	46*
N#Cc1c(NCCCO)nc(NCc2ccccc2)c2c1CCN(Cc1ccccc1)C2	i	i	i	i	i
CN(CC(=O)Nc1ccccc1Cl)C(=O)c1cccc(S(=O)(=O)N2CCN(Cc3ccccc3)CC2)c1	i	i	i	i	i
Cc1cc(OCCCN2CCCC2)ccc1Cl	i	12*	i	i	i
CCN1CCN(c2ccc(S(=O)(=O)N3CCCCC3)cc2NC(=O)c2cccc(C)c2[N+](=O)[O-])CC1	i	i	i	i	132*
CN(C)C(CNC(=O)c1ccc2ccccc2c1)c1ccco1 (configuration not stated)	i	i	i	i	68*
COC(=O)c1ccc(CSc2nc3ccccc3c(=O)n2CC(C)C)o1	i	i	-7*	i	i
CNS(=O)(=O)c1cc(-c2nnc(Nc3ccc(CC(N)=O)cc3)c3ccccc23)ccc1C	i	i	i	i	i
CCc1ccc(NC(=O)N(CCCN2CCOCC2)Cc2cccs2)cc1	i	i	i	i	51*
CC(=O)OC(c1nc2ccccc2c(=O)n1C1CC2(OC1=O)c1ccccc1N1C(=O)C(C)(C)N(O)C12)C(C)C (configuration not stated)	i	i	i	i	83*
COc1ccccc1CN=C1Nc2ccccc2CS1	i	i	i	i	71*
O=C(CN1CCN(c2ccc([N+](=O)[O-])cc2)CC1)c1ccccc1	i	11*	i	i	i
Cc1cccc(NC(=O)N2CCCc3ccccc32)c1C	i	i	i	i	i
COC(CSc1nc(N)c2c3c(sc2n1)CN(C)CC3)OC	i	i	i	i	i
O=C(Nc1ccncc1)c1ccc(Cl)c(S(=O)(=O)N2CCc3ccccc32)c1	i	i	i	i	95*
CCCC1Cc2nc(N3CCCCC3)c(C#N)cc2CO1 (configuration not stated)	i	10*	i	i	i
COc1ccc(-c2nsc3c(N4CCCCC4C)ncnc23)cc1 (configuration not stated)	i	11*	i	i	i
COC(=O)c1cc(N2CCN(C)CC2)nc2ccccc12	i	17*	i	i	i
COc1ccc(C(=O)c2no[n+]([O-])c2C(=O)c2ccc(OC)cc2)cc1	i	53*	i	i	i
SMILES	TRPC6 act	TRPC4 potent	TRPC4 block	TRPC6 inhibitor	TRPC4 act
CN1CCc2c(sc3nc(SCC(N)=O)n(-c4ccc(Cl)cc4)c(=O)c23)C1	i	i	i	i	i
O=C(c1cccs1)c1no[n+]([O-])c1C(=O)c1cccs1	i	i	i	i	54*
CCOc1ncccc1C(=O)N1CCCSC1=Nc1ccc(C(C)=O)cc1	i	i	i	i	i
Cc1cc(NCCCN(C)C)n2c(nc3ccccc32)c1C#N	i	i	i	i	i
CN(C)C(CNC(=O)Cc1cccc(C(F)(F)F)c1)c1ccco1 (configuration not stated)	i	i	i	i	90*
Cc1c(Cl)ccc(S(=O)(=O)NCCCn2ccnc2)c1Cl	i	i	i	i	50*
CC1c2[nH]c3ccccc3c2C[C@H]2C(=O)N(CCCN(C)C)CC(=O)N12 (some centres not stated)	i	i	i	i	i
COc1ccc(-c2csc(NC3CCCCC3)n2)c(OC)c1	i	i	i	i	i
CCN1CCN(C(=O)c2cc3c(s2)-c2ccccc2S(=O)(=O)C3)CC1	i	i	i	i	i
CN1CCN(CCC(=O)N2c3ccccc3Sc3ccc(Cl)cc32)CC1	i	i	i	i	i
COc1ccc(NC(=O)COC(=O)CC2CCCC2)cc1Cl	i	i	i	i	i
CCOCCn1ccc2c(OCC(=O)NCc3ccccc3)cccc2c1=O	i	i	i	i	i
NC(=NC1CCCCC1)c1ccc(Cl)cc1	i	i	-5*	i	i
O=C(Oc1ccc(Br)cc1C(=S)N1CCOCC1)c1ccc([N+](=O)[O-])cc1[N+](=O)[O-]	i	i	i	i	i
COc1ccc(CNC(=O)CN(C)Cc2ccccc2F)cc1OC	i	i	-6*	i	i
CCCCOC(=O)c1ccc(NC(=O)c2ccccc2OC)cc1	i	i	i	i	i
C=CCn1c(SCC(=O)c2ccc(NS(=O)(=O)c3ccccc3)cc2)nnc1-c1cccs1	i	18*	i	i	i
CCOc1ccc(NC(C(=O)Nc2cccc(C(C)=O)c2)c2ccccc2)cc1 (configuration not stated)	i	i	i	i	i
O=C(NCCN1CCOCC1)c1ccc2c(c1)N(Cc1ccc(F)cc1)C(=O)CS2	i	i	-7*	i	i
CCOC(=O)C1(Cc2cccc(F)c2)CCN(C(=O)COC)CC1	i	i	i	i	i
Cc1ccc(C(c2cc(Br)ccc2O)N2CCSCC2)cc1 (configuration not stated)	i	i	i	i	i
O=C(CCc1ccccc1)Nc1ccnn1C1CCN(C/C=C/c2ccccc2)CC1	i	i	-6*	i	i
CCC(c1nnnn1C(C)(C)C)N(Cc1ccco1)Cc1cc2cccc(C)c2[nH]c1=O (configuration not stated)	i	i	i	i	i
CS(=O)(=O)Nc1ccc(C(=O)Nc2ccc3ccccc3c2)cc1	i	i	i	i	i
CCCn1c(SCC(=O)N2c3ccccc3Sc3ccccc32)nc2c1c(=O)n(C)c(=O)n2C	i	77*	i	i	i
